# The list is not random: actives were taken first. Their share in the collection is about 4.1%.
# KCNQ1 act: human KCNQ1 channel potentiation or activation. AID 2648. P51787. CHO-K1 KCNQ1, thallium flux FluxOR fluorescence; active compounds read high. B-score at 10 µM. 310,000 tested, 0.35% active;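 active means fluorescence ratio B-score, a plate-corrected score, at least three library SD, with initial intensity B-score within 5 SD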
#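 Assay system: stable KCNQ1 CHO-K1 line; medium: assay buffer, equal DMSO in all wells; timing: 90 min dye loading and 20 min compound exposure, both at room temperature; technique: kinetic FluxOR thallium fluorescence, 10-s 1-Hz baseline, 110-s post-stimulus read; read-out basis: B score of baseline-normalized fluorescence ratio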
# KCC2 mod: KCC2 (human) Cl- transport modulation; 190,000 tested, 2.2% active; Q9H2X9; B-score of Tl+ flux slope (higher = more flux/activation; lower = inhibition) at 10 µM; KCC2 cells, thallium flux FluoZin-2 fluorescence;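 active means thallium flux slope and its plate-corrected score both differing from the plate sample mean at a set confidence after two filtering rounds, in either direction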;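 further: slope of fluorescence scaled to starting intensity during 10 to 20 s after thallium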
# KCNQ1 inh: human KCNQ1 channel inhibition. P51787. CHO-K1 KCNQ1, FluxOR thallium flux fluorescence; active compounds read high. B-score at 10 µM. 310,000 tested, 1.3% active. AID 2642;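 active means compounds whose thallium flux B-score, printed positive for inhibition, exceeds three library SD while starting fluorescence stays within three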;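 further: channel opened by potassium depolarization with thallium stimulus after 20 min compound exposure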
# hERG protect: hERG (human) protection from proarrhythmic block; Q12809; 310,000 tested, 0.51% active; activation (rescue from dofetilide block), less the hit threshold, % at 10 µM; CHO-hERG, FluxOR thallium flux, dofetilide IC70 present; AID 1511;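 active means activation above the mean of controls blocked by dofetilide plus 5 SD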;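 further: thallium influx through hERG after potassium depolarization seen as dye fluorescence rise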
# Target sequence (Q12809 whole entry, looked up): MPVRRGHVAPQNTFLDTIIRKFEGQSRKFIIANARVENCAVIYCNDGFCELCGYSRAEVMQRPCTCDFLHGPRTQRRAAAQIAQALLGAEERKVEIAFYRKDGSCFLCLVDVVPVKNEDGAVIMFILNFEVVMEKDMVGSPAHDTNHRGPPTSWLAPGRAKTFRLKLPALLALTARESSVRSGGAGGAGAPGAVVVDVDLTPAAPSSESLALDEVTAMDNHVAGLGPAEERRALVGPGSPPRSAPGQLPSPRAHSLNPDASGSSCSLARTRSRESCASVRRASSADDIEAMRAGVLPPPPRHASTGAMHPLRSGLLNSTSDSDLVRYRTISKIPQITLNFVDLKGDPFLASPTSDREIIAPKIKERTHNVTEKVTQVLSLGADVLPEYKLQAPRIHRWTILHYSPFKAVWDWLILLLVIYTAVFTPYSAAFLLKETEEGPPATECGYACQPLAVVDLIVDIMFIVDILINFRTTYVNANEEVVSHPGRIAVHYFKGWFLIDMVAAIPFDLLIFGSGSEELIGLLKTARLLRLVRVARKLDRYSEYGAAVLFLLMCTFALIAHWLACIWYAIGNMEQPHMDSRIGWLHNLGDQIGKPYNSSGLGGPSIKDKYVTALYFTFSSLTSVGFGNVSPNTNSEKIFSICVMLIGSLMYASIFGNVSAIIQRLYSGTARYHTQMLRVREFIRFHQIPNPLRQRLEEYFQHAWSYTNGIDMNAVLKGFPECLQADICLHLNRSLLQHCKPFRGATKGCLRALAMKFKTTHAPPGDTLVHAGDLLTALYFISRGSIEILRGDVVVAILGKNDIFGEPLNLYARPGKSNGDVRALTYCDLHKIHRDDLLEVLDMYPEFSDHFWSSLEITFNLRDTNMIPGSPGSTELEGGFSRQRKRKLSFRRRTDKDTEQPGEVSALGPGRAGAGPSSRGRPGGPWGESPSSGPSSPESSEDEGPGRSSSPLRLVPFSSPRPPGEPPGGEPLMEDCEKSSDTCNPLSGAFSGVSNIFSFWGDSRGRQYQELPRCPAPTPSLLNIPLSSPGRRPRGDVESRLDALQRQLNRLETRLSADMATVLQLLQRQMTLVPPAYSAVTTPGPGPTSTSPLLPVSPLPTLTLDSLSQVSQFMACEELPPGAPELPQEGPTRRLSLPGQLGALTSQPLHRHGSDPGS
# KCNK9 inh: human KCNK9 channel inhibition; HEK293 KCNK9, FluxOR thallium flux fluorescence; active compounds read low; B-score at 10 µM; 310,000 tested, 1.2% active;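 active means ratio B-score over 3 SD below the library mean, with starting fluorescence within 5 SD of its mean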;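 further: negative B-score means less thallium flux so channel inhibition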
# KCNK3 block: human KCNK3 channel inhibition, primary screen; CHO-KCNK3 thallium flux, FluxOR fluorescence; active compounds read low; 340,000 tested, 0.84% active; AID 602410; O14649; B-score at 10 µM;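 active means B-score under library mean minus 4 SD, starting fluorescence ratio at most library mean plus 5 SD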;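 further: more negative B-score means stronger inhibition of thallium flux through KCNK3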
# Active calls of the source: *; i = inactive; . = no result given.
SMILES,KCNQ1 act,KCC2 mod,KCNQ1 inh,hERG protect,KCNK9 inh,KCNK3 block
CCc1ccc([C@H]2C(C(=O)O)=C[C@@H](CC3CCCC3)N2S(=O)(=O)c2ccc(C)cc2)cc1,.,.,.,.,.,i
COc1ccc(NC(=O)CN(C)CC(=O)N2CCCCCC2)cc1,.,.,.,.,.,i
O=C1CC2(CCCCC2)Oc2ccccc21,i,.,i,5.4*,i,i
CCOC(=O)c1c(NC(=O)CSc2nnnn2C)sc(C)c1-c1ccc(C)cc1,i,-1.4,i,-14,-6.6*,i
COCc1c(C(=O)NCCOc2ccc(Cl)cc2)oc2ccccc12,.,.,.,.,.,-8.9*
O=C(/C=C/c1ccccc1)C1C(=O)c2ccccc2C1=O,15*,36*,i,13*,i,i
O=C1ON=C(c2ccccc2)/C1=C/c1ccco1,i,-0.49,7*,-24,i,i
CN(C)/C=C1/N=C(c2ccccc2)OC1=O,i,0.18,i,-3,i,i
CCN1CCN(c2nnc(-c3ccc(C)cc3)c3ccccc23)CC1,i,.,i,-6,i,i
COc1ccccc1N1CCN(C(=O)c2cccc(S(=O)(=O)N3c4ccccc4CC3C)c2)CC1 (stereo not given),.,.,.,.,.,i
CCCC(=O)Nc1ccc(OCC(O)CNC(C)C)c(C(C)=O)c1 (stereo not given),9*,0.95,i,-9,i,i
Cc1cccc(NC(=O)c2n[nH]c([N+](=O)[O-])c2Br)c1C,i,-3.3,7*,-14,i,i
Cc1ccc(C(=O)N[C@H](C(=O)Nc2sccc2C(N)=O)C(C)C)cc1,i,.,i,-4,i,i
CC(C)C[C@@H](C(=O)O)N(Cc1cccc(CN([C@@H](CC(C)C)C(=O)O)S(C)(=O)=O)c1)S(C)(=O)=O,i,.,i,4.7*,i,i
CCOC(=O)[C@@H]1[C@H]2COc3ccccc3[C@@H]2N2C(=O)N(c3ccccc3)C(=O)[C@@]12C,i,.,i,-6,i,i
C[C@@H](C(=O)N1CCNCC1)n1cc(CCCN=C(N)N)nn1,i,2*,i,-6,i,i
CCOC(=O)C(C(=O)OCC)C(C(=O)OCC)N1CCOCC1 (stereo not given),10*,0.012,i,-5,i,i
CSc1ccc(CN(C)C(=O)CNC(=O)c2ccc3c(c2)OCO3)cc1,i,.,i,-8,i,i
NS(=O)(=O)c1ccc(Sc2ccc3c(c2)CCC3)nc1,8*,.,i,-1,i,i
Cc1[nH]c2ccccc2c1/C=N/NC(=S)NCc1ccccc1,i,1.1,6*,-4,i,i
COC(=O)c1ccc(N/C(=N/S(=O)(=O)c2ccccc2)c2ccccc2)cc1,i,-1.1,i,-13,i,i
CCSc1nnc(NC(=O)CCN2C(=O)C3CCCCC3C2=O)s1 (stereo not given),.,.,.,.,.,i
Cc1ccc(C(=O)NC(=S)N(C)C2CCCCC2)cc1Br,16*,.,i,2,i,i
Nc1nnc(CSCc2ccc(Cl)cc2Cl)s1,i,-0.22,i,-4,i,i
CC(=O)c1ccc(NC(=O)C(C)N(C)CC(=O)Nc2ccc(N3CCOCC3)cc2)cc1 (stereo not given),i,-0.06,i,4.6*,i,i
SMILES,KCNQ1 act,KCC2 mod,KCNQ1 inh,hERG protect,KCNK9 inh,KCNK3 block
CCCCCn1c(SCc2ccncc2)nc2cc(C(=O)NCc3ccco3)ccc2c1=O,i,.,10*,-9,i,i
O=C(Nc1nc(-c2ccccc2)c(-c2ccccc2)o1)c1ccc(F)cc1,56*,.,i,5.6*,i,i
CC1(c2ccccc2)NC(=O)N(CC(=O)NCC2CCCO2)C1=O (stereo not given),.,.,.,.,.,i
COc1cc(C)c(C)cc1S(=O)(=O)N1CCN(Cc2ccc3c(c2)OCO3)CC1,i,-0.64,i,-3,i,i
CC(C)(C)OC(=O)N1CCN(C(=O)c2ncn(Cc3ccccc3)c2C(=O)N2CCN(C(=O)OC(C)(C)C)CC2)CC1,.,.,.,.,.,i
C[C@H](NC(=O)c1nc[nH]c1C(=O)N1CCc2ccccc2C1)c1ccccc1,.,.,.,.,.,i
CC(C)(C)C(=O)NCCCc1nc2ccccc2n1CCCOc1ccc(Cl)cc1,i,-1.7,i,-10,-7.3*,i
COc1ccc(CNC(=O)C(C)OC(=O)CN2C(=O)COc3ccccc32)cc1 (stereo not given),i,.,i,-4,i,i
Cc1c(C(=O)NCCN2CCOCC2)oc2ccc(Br)cc12,i,.,i,-14,i,i
COc1cc(/C=C/C(C)=NNc2ccccc2)ccc1O,.,.,.,.,.,i
COc1ccc(C(CNC(=O)c2ccc(OCc3c(C)noc3C)cc2)N2CCCC2)cc1 (stereo not given),.,.,.,.,.,i
Cc1cc(C)c(C)c(S(=O)(=O)N2CCC(C(=O)N3CCN(c4ccc(F)cc4)CC3)CC2)c1C,.,.,.,.,.,i
Brc1cc2c(cc1-c1nc3ccccc3s1)OCO2,i,.,i,-3,-7.1*,i
C#CC1(O)CCC2C3CCc4cc(O)cc(C)c4C3CCC21C (stereo not given),.,.,.,.,.,i
O=C(Cn1c(NCCCO)nc2ccccc21)c1ccc(Cl)cc1Cl,i,.,i,-4,i,i
CN(C)c1ccc(N=Nc2ccc(C(=O)O)cc2)cc1,i,.,i,0,i,i
Cc1ccc(C(=O)O/N=C(\N)c2ccc(Br)cc2)cc1C,i,.,i,6.4*,i,i
O=C(c1ccc(COc2ccccc2Br)cc1)N1CCCCC1,i,-1.4,i,-5,i,i
O=C(COC(=O)C1=COCCO1)Nc1cc(Cl)c(Cl)cc1Cl,.,.,.,.,.,i
O=C(Nc1ccc(C(O)(C(F)(F)F)C(F)(F)F)cc1)c1ccc(Cl)c([N+](=O)[O-])c1,i,-0.15,6*,-50,i,i
CC1(C)CC(=S)Nc2ccccc2S1,i,4.7*,i,-4,i,i
O=C(Nc1cccc(C(F)(F)F)c1)N1CCN(C(=O)Nc2cccc(C(F)(F)F)c2)CC1,i,1.2,i,-14,i,i
COc1ccc(C)cc1-n1c(=O)c2ccccc2c2ccccc2c1=O,i,-1.6,i,-13,-8*,i
COc1ccc(C(=O)NC(=S)NNC(=O)c2ccc(C)cc2)cc1,13*,.,i,-6,i,i
Cc1ccccc1Cn1nnc(-c2ccc(F)cc2)n1,i,.,i,-6,i,i
O=NN(CCc1ccncc1)c1ccc(OCc2ccccc2)cc1,i,-2.6,10*,-20,i,-9.1*
CCCCc1c(O)nc(SCC(=O)N2CCCCC2)n(-c2ccccc2C)c1=O,i,-0.36,i,9.8*,i,i
COc1ccc(/C=C/C(=O)N2CCCc3ccccc32)c(OC)c1,i,.,i,-11,i,i
CCOC(=O)c1cc(-c2ccccc2)sc1NC(=O)C(C)N1C(=O)c2ccccc2C1=O (stereo not given),i,0.0082,i,-3,-8*,i

# Assay outcomes (PubChem)
